# Screening data from PubChem BioAssay.
# TRPC6 activator: activates the mouse TRPC6 cation channel; AID 2550; B-score at 10 µM; 310,000 tested, 0.13% active; HEK293-TRPC6 membrane potential dye fluorescence; hits give high values;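 active means B-score of the integrated fluorescence ratio above library mean plus 3 SD, and starting fluorescence ratio within library mean plus 5 SD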;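 further: higher score means more depolarization so channel activation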
# TRPC4 inh: TRPC4 (mouse) channel inhibition; HEK293 TRPC4beta/mu-opioid, DAMGO-evoked Fluo4 calcium flux; hits give low values; B-score at 10 µM; 300,000 tested, 0.39% active; AID 2247;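 active means B-score over 3 SD under the library average, no early fluorescence shift, positive overall ratio signal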
# Target sequence (Q9QUQ5 whole entry, looked up): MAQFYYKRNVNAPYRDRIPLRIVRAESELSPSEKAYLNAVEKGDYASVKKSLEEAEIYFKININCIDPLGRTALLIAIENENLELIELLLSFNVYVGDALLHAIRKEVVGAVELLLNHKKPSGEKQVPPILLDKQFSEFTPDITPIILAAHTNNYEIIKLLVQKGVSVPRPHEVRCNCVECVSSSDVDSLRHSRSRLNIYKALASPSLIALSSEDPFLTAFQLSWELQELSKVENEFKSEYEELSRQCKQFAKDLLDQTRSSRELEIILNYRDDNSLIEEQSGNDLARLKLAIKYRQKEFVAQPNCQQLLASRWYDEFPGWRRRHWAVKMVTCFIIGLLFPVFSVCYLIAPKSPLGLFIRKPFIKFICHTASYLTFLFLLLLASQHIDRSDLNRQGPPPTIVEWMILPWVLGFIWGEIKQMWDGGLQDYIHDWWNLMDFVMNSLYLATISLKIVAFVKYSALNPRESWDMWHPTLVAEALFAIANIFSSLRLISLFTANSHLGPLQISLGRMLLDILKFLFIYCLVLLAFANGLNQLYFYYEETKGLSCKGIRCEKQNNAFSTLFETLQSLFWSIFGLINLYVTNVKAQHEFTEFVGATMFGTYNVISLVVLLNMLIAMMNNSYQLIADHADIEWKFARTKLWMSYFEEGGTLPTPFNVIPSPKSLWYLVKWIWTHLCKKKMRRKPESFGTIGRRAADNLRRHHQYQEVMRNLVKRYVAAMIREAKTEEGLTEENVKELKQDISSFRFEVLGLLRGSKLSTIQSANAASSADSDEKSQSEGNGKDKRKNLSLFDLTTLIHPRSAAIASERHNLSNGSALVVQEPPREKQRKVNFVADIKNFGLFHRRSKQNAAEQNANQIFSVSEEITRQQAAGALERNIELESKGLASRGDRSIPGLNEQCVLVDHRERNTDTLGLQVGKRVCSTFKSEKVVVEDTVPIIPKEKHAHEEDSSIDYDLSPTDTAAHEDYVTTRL
#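 Test system – stable TRPC4beta/mu-opioid receptor HEK293 cells · Probe or stimulus – DAMGO, a submaximal dose followed by a maximal one · Dosing – one concentration per compound · Signal – Fluo4 calcium fluorescence by kinetic imaging, 5 s 1 Hz baseline · Evaluation – per-well B score of integrated baseline-normalized Fluo4 ratio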
# TRPC4 agonist: opens the mouse TRPC4 cation channel | Q9QUQ5 | HEK293 TRPC4beta/mu-opioid, Fluo4 calcium fluorescence; hits give high values | B-score at 10 µM | 310,000 tested, 0.49% active;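 active means B-score above 5 SD of library B-scores, and initial fluorescence ratio not above library mean plus 5 SD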;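 further: positive B-score marks a calcium rise read as TRPC4 activation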
#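 Assay system: HEK293 cells stably co-expressing mouse TRPC4beta and mu-opioid receptor / Timing: Fluo4 dye loading 45 min at room temperature, 110 s recording / Signal: Fluo4 calcium-sensitive dye fluorescence, kinetic, 1 Hz baseline / Read-out: integrated baseline-normalised fluorescence ratio, converted to per-well B score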
# TRPC4 potent: TRPC4 (mouse) allosteric potentiation | Q9QUQ5 | HEK293 TRPC4beta/mu-opioid, DAMGO EC20, Fluo-4 Ca2+ flux; hits give high values | B-score at 10 µM | 310,000 tested, 0.42% active | AID 2227;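 active means B-score of calcium response area above 5 SD of library B-scores, with initial fluorescence ratio within 5 SD of library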;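 further: B-score of integrated fluorescence ratio over time as area under calcium response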
# TRPC6 inh: inhibitors of mouse TRPC6 channel | 310,000 tested, 1.1% active | Q61143 | B-score at 10 µM | HEK293-TRPC6, membrane potential dye, ACh-evoked depolarization; hits give low values | AID 2553;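 active means B-score under library mean minus 3 SD, initial fluorescence not abnormally high, positive integrated signal ratio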;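 further: B-score derived from integrated fluorescence ratio over the kinetic read; more negative B-score means stronger inhibition of depolarization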
# TRPC4 spec 2: second check of whether TRPC6 inhibitors also affect mouse TRPC4. shares compounds with TRPC6 inh. HEK293 TRPC4/MOR, membrane potential dye fluorescence; channel activated by saturating DAMGO dose. 920 tested, 42% active. AID 2776. inhibition, % at 10 µM;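 active means compounds whose fluorescence signal differed from control wells by over 3 SD, either direction, in both duplicate plates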
# TRPC4 spec: selectivity of TRPC6 inhibitors: effect on mouse TRPC4 | activity change, negative = inhibition, % at 10 µM | AID 2777 | 920 tested, 61% active | shares compounds with TRPC6 inh | HEK293 TRPC4/mu-opioid, membrane potential fluorescence;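 active means rise or fall in signal beyond 3 SD of buffer-only wells in both replicate plates, either sign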;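 further: integrated kinetic ratio of fluorescence range over baseline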
# HEK293 MPD ctr 2-1: parental HEK293 nonspecific activity of TRPC6 inhibitors, second screen. shares compounds with TRPC6 inh. parental HEK293 membrane potential dye fluorescence; maximal acetylcholine challenge after compound addition. 920 tested, 31% active. signal change vs control, % at 10 µM;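 active means membrane potential signal moving either way by over 3 SD of the maximum-effect control, in both duplicate plates, meaning non-specific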
# HEK293 MPD ctr-1: counter-screen for TRPC6 inhibitors: effect in parental HEK293 cells; shares compounds with TRPC6 inh; parental HEK293 membrane potential dye fluorescence; membrane potential signal change, % at 10 µM; 920 tested, 60% active; AID 2780;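 active means membrane potential signal shifting up or down by more than 3 SD of buffer-only wells, on both duplicate plates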
# HEK293 MPD ctr-2: parental HEK293 nonspecific activity of TRPC6 modulators; shares compounds with TRPC6 inh; membrane potential dye fluorescence; membrane potential signal change, % at 10 µM; 2,400 tested, 51% active;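 active means membrane potential signal moves up or down beyond 5 SD from buffer-only wells, on both duplicate plates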
# HEK293 MPD ctr 2-2: second check of TRPC6 modulator effects in parental HEK293 cells; shares compounds with TRPC6 inh; membrane potential dye fluorescence; after compound, maximal acetylcholine stimulation; inhibition, % at 10 µM; 2,400 tested, 14% active; AID 488926;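 active means membrane potential signal drops by more than 5 SD from the mean control signal, in both duplicate plates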;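 further: plate controls were acetylcholine ECmax control wells for no effect and buffer only wells for full effect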
# TRPC4/MOR mod: tests whether TRPC6 modulators also affect mouse TRPC4; shares compounds with TRPC6 inh; HEK293 TRPC4/mu-opioid, membrane potential fluorescence; percent change from control (negative = decrease, positive = increase), % at 10 µM; 2,400 tested, 69% active; AID 488927;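 active means membrane potential signal moved up or down beyond 5 SD of buffer control wells, in both duplicate plates, actives on both sides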;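 further: plate controls were assay buffer wells for no effect and DAMGO maximal-effect wells for full effect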
# TRPC4/MOR inh 2: mouse TRPC4 off-target activity of TRPC6 modulators, second screen. shares compounds with TRPC6 inh. HEK293 TRPC4/mu-opioid, membrane potential dye fluorescence; stimulated with maximal-effect DAMGO. inhibition, % at 10 µM. 2,400 tested, 55% active. AID 488928;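 active means drop in membrane potential signal beyond 5 SD of the control wells in both duplicate plates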;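 further: TRPC4 counter screen for TRPC6 hits run under conditions tuned for TRPC6 not TRPC4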
# TRPC6 inh conf: confirmation of mouse TRPC6 inhibitors. shares compounds with TRPC6 inh. HEK293-TRPC6, membrane potential dye, ACh-evoked depolarization. inhibition, % at 10 µM. 3,300 tested, 43% active. AID 488960;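 active means fluorescence ratio falls more than 5 SD below the full-stimulation control mean, in both duplicate runs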;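 further: integrated fluorescence ratio of peak minus minimum over baseline after agonist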
# TRPC6 act conf: confirmation of mouse TRPC6 activators; activation, % at 10 µM; HEK293-TRPC6 membrane potential dye fluorescence, FDSS; AID 488961; shares compounds with TRPC6 inh; 2,800 tested, 11% active;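 active means ratio signal rise beyond 5 SD above unstimulated control wells' mean, seen in both duplicate runs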;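 further: plate controls were buffer EC0 wells for no effect and acetylcholine ECmax response for full effect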
# The depositor's hits bear a star; i = inactive; x = not tested or not shown; + = active, no number. In the library only some 2.3% were active in any assay of this set; here they are far more common.
SMILES,TRPC6 activator,TRPC4 inh,TRPC4 agonist,TRPC4 potent,TRPC6 inh,HEK293 MPD ctr-2,HEK293 MPD ctr 2-2,TRPC4/MOR mod,TRPC4/MOR inh 2,TRPC6 inh conf,TRPC6 act conf,others
COc1cc2nc(NCCCN3CCN(C)CC3)n3nc(-c4ccccc4)nc3c2cc1OC,i,i,i,i,-6.6*,-75%*,i,i,63%*,i,i,
O=C(Nc1ccc(OC(F)F)cc1)Nc1cccc(C(F)(F)F)c1,i,i,i,i,i,x,x,x,x,x,x,
COc1ccc(C2C(C(N)=O)=C(C)Nc3nc(CCCO)nn32)cc1 (stereo not given),i,i,i,i,i,x,x,x,x,x,x,
COc1ccc(N(C(=O)c2snc(C(N)=O)c2N)C(C(=O)NC2CCCC2)c2ccc(F)cc2)c(OC)c1 (stereo not given),i,i,i,i,i,x,x,x,x,x,x,
Cc1ccc(Cn2c(=O)cc(C(=O)O)c3ccccc32)cc1,i,i,i,i,i,x,x,x,x,x,x,
COC(=O)C[C@H]1c2cc(F)cc(F)c2S(=O)(=O)N1C1CCN(Cc2ccccc2)CC1,i,i,i,i,i,x,x,x,x,x,x,
CCOC(=O)c1cnc2c(OC)cccc2c1N1CCN(c2ccccc2OC)CC1,i,i,i,i,i,x,x,x,x,x,x,
O=C(CSc1ccccc1[N+](=O)[O-])NC1CCS(=O)(=O)C1 (stereo not given),i,i,i,i,i,x,x,x,x,x,x,
COc1ccc(N2CCN(C(=O)Cn3nnc(-c4ccc(OC)c(OC)c4)n3)CC2)cc1,i,i,i,i,i,x,x,x,x,x,x,
CCN(CC)c1ccc(-c2sc(Nc3ccccc3)n[n+]2-c2ccc(F)cc2)cc1,19*,i,i,i,i,+,i,204%*,i,i,226%*,
O=[N+]([O-])c1ccc(N2CCc3ccccc3C2)cc1,i,i,i,i,-5.3*,i,i,i,i,i,i,
Cc1nc2c(o1)CCc1ccccc1C2N1CCN(C)CC1 (stereo not given),i,i,i,i,-9.4*,x,x,x,x,74%*,x,TRPC4 spec 2=i;TRPC4 spec=8.0%*;HEK293 MPD ctr 2-1=-14%*;HEK293 MPD ctr-1=11%*
N#Cc1ccccc1NC(=O)CSc1nnc(-c2ccncc2)o1,i,i,i,i,i,x,x,x,x,x,x,
Cc1cccn2c(=O)c3cc(C(=O)NC(C)C)c(=N)n(Cc4ccncc4)c3nc12,i,i,i,i,-7.6*,x,x,x,x,76%*,i,TRPC4 spec 2=72%*;TRPC4 spec=-19%*;HEK293 MPD ctr 2-1=-16%*;HEK293 MPD ctr-1=-304%*
Cc1nnc(Cl)c2nn(-c3ccccc3)c(C)c12,i,i,i,i,i,x,x,x,x,x,x,
COC(=O)C(NC(=O)c1ccc(C)cc1)(Nc1cccc(C)n1)C(F)(F)F (stereo not given),i,i,i,i,-7.2*,x,x,x,x,63%*,x,TRPC4 spec 2=i;TRPC4 spec=i;HEK293 MPD ctr 2-1=i;HEK293 MPD ctr-1=i
Cc1cccc(-c2nn(-c3ccccc3)cc2C(=O)N(C)CC(=O)Nc2ccc(N3CCOCC3)cc2)c1,i,i,i,i,i,x,x,x,x,x,x,
C=CCOc1ccc(Cl)cc1CNC1CCCC1,i,-6*,i,i,-7.3*,321%*,83%*,76%*,91%*,72%*,x,
O=C(NCc1ccccc1)C1CCCN1S(=O)(=O)c1ccc(Cl)cc1 (stereo not given),i,i,i,i,i,x,x,x,x,x,x,
Cc1ccc(Cl)cc1NC(=O)CC(O)(C(F)(F)F)C(F)(F)F,i,i,i,i,-8.1*,x,x,x,x,110%*,x,TRPC4 spec 2=58%*;TRPC4 spec=41%*;HEK293 MPD ctr 2-1=-77%*;HEK293 MPD ctr-1=28%*
Cc1nc2scc(C)n2c(=O)c1S(=O)(=O)Nc1ccc(OC(F)(F)F)cc1,i,i,i,i,i,x,x,x,x,x,x,
COc1ccc(/C=C2\SC(=NCc3ccccc3)NC2=O)cc1,i,i,i,i,-6.2*,i,i,i,i,i,i,
O=C(Cc1nnc(NC(=O)Nc2ccc(F)cc2)s1)NCc1ccccc1,i,i,i,i,i,x,x,x,x,x,x,
COc1ccc(C=Nc2ccc3[nH]ncc3c2)c(O)c1,i,i,i,i,i,x,x,x,x,x,x,
FC(F)(F)c1cc(CCN2CCNC[C@@H]2Cc2ccccc2)cc(C(F)(F)F)c1,i,i,i,i,-5.6*,i,i,i,48%*,i,i,
SMILES,TRPC6 activator,TRPC4 inh,TRPC4 agonist,TRPC4 potent,TRPC6 inh,HEK293 MPD ctr-2,HEK293 MPD ctr 2-2,TRPC4/MOR mod,TRPC4/MOR inh 2,TRPC6 inh conf,TRPC6 act conf,others
CCN(CC)CCCNC(=O)CCC(=O)Nc1ccc2nc(N3CCC(C)CC3)cc(C)c2c1,i,i,i,i,-6.1*,136%*,i,22%*,i,i,x,
C/C(=N\N1CCN(C)CC1)c1ccc(OC(F)F)cc1,i,i,i,i,i,x,x,x,x,x,x,
O=C(Nc1ccccc1C(=O)N1CCOCC1)c1ccc(Br)cc1,i,i,i,i,i,x,x,x,x,x,x,
CCn1c2c(c(=N)c3c1CCC3)CCC2,i,i,i,i,-7*,-234%*,i,-39%*,40%*,36%*,i,
Cc1ccc(-c2c[n+](CC(=O)N3c4ccccc4Sc4ccccc43)c3n2CCC3)cc1,i,i,i,i,-5.9*,i,i,-14%*,i,71%*,i,
COc1cc(/C=C/C(=O)OC(C)C(=O)NC2CCCCC2C)cc(Cl)c1OC (stereo not given),i,i,i,i,i,x,x,x,x,x,x,
